Bioassay records as filed in PubChem BioAssay.
SF1 activator: SF-1 (human) activation | Q13285 | CHO-K1 Gal4-SF-1 LBD luciferase reporter; % increase over DMSO SF-1-specific signal | activation, % at 10 µM | actives 1.9% (n = 65,000) | AID 522;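 active = activation above the mean activation of all tested compounds plus 3 SD, cut at about 50% in these data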
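Assay system: CHO-K1 cells co-transfected with Gal4 DBD–human SF-1 LBD, 5xGal4 luciferase reporter; doses: 10 µM only; incubation: 20 h compound exposure at 37 °C after 1 h cell settling; signal: luciferase light emission; evaluation: percent activation versus DMSO; repeats: one test per compound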
S1P1 ag pot: agonists and agonism potentiators of human S1P1 receptor; S1P1 CRE-bla cells, forskolin, beta-lactamase FRET, potentiator mode; S1P1 agonist co-added at EC20, 2 nM; 100% = saturating reference agonist, 0% = basal; activation, % at 9.5 µM; actives 0.57% (n = 56,000); P21453;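 active = activation above a cutoff set at the mean activation of all tested compounds plus 3 SD, cut at about 54% in these data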;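 also: forskolin at 4 µM as EC80 and the EC20 agonist is SEW2871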
M1 ag: agonists of M1 muscarinic receptor. B-score at 10 µM. CHO-M1 cells, Fluo-4 calcium fluorescence, agonist mode; hits give high values. AID 626. actives 3% (n = 64,000);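 active = fluorescence rise, raw or as B-score row- and column-corrected plate score, outside the 99.7% band of its plate's samples, either direction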
RORa activator: activators of human nuclear receptor RORA; CHO-K1 Gal4-RORA LBD luciferase reporter, luminescence; percent increase over mock-subtracted basal signal; activation, % at 10 µM; actives 1.5% (n = 65,000); P35398;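 active = activation above the mean of all tested compounds plus 3 SD, cut at about 49% in these data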
Target sequence (P35398 whole entry, looked up, the tested form may be a part): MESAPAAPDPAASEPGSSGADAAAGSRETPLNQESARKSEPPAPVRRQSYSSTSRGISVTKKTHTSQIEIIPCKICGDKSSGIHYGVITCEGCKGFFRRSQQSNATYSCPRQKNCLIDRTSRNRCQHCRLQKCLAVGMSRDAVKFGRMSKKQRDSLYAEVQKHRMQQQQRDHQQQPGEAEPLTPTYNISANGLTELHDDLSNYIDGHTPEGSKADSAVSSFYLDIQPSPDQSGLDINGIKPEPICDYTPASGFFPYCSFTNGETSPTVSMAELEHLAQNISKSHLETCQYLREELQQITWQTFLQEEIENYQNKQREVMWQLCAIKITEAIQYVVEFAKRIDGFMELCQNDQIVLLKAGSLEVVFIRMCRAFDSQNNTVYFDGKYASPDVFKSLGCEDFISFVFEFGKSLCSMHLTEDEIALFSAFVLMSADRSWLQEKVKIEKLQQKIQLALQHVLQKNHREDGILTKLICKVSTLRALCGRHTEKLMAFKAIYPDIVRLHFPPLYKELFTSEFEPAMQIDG
S1P3 ag: S1P3 (human) receptor agonism. Q99500. S1P3 NFAT-BLA reporter cells, FRET ratio; relative to 1 µM S1P, basal subtracted. activation, % at 4.5 µM. actives 0.1% (n = 60,000). AID 373;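 active = activation above the screen-wide mean plus 3 SD, cut at about 4.5% in these data, passing the limit was not always enough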
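Benchmarks: high control 1 µM S1P / System: stable CHO line with human S1P3, Gα16, NFAT-BLA reporter / Dosing: single compound concentration, 4.5 µM final / Timing: 4 h compound at 37 °C, 2 h substrate at RT / Measured by: FRET β-lactamase substrate fluorescence, excitation 405 nm, 460/535 nm emission ratio, background-subtracted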
M1 antag: antagonists of rat M1 muscarinic receptor; P08482; CHO-M1 cells, Fluo-4 calcium, ACh EC80 antagonist mode; hits give low values; B-score at 10 µM; actives 3.4% (n = 64,000); AID 628;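 active = calcium fluorescence response, raw or row-and-column corrected B-score, differing from the plate sample mean either way at a set confidence level, mostly lower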
M1 antag conf: M1 muscarinic receptor (rat) antagonism, confirmed; shares compounds with M1 antag; calcium response (max-min fluorescence) at 10 µM; actives 43% (n = 1,700); AID 677; CHO-M1 cells, Fluo-4 calcium, ACh EC80 antagonism; hits give low values;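 active = calcium response below the same-plate mean of wells given acetylcholine alone at its 80%-effect dose, minus 3 SD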
mGluR4 antag: selectivity test for M1 antagonists: human mGluR4 receptor; fluorescence response (max-min) at 10 µM; shares compounds with M1 antag; actives 0.9% (n = 1,700); CHO-mGluR4 calcium flux, Fluo-4 fluorescence, glutamate EC80; hits give low values;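 active = fluorescence response below the plate's average for near-maximal glutamate wells, less 3 SD of those wells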;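 also: raw unnormalized fluorescence span taken in the window right after glutamate addition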
A number is an active result; n = inactive; x = not tested or not shown. Shown are actives, neighbours in structure and some others; about 8.8% of the full set was active somewhere.

SMILES | SF1 activator | S1P1 ag pot | M1 ag | RORa activator | S1P3 ag | M1 antag | M1 antag conf | mGluR4 antag
COc1ccc(C2C(C(C)=O)=C(O)C(=O)N2c2nccs2)cc1OC (stereo not given) | n | n | n | n | n | n | x | x
CCNC(=O)NC(=O)CSc1ccc(NC(C)=O)cc1 | n | n | n | n | n | n | x | x
N#CC1=C(N)N2C(=C(C#N)C13CCN(Cc1ccccc1)CC3)Nc1ccccc12 | n | x | n | n | n | -3.4 | 405 | n
CC1Cc2ccccc2N1C(=O)CSc1nc2c(c(=O)n(C)c(=O)n2C)n1Cc1ccccc1 (stereo not given) | n | n | n | n | n | n | x | x
CCn1c(N)nc2ccccc21 | n | n | n | n | n | -2.53 | n | n
COc1ccc(Br)cc1C1N2CC3(C)CN1CC(C)(C2)C3=O (stereo not given) | n | x | n | n | x | n | x | x
O=c1cc(CSc2nnnn2-c2ccccc2)nc2scc(-c3ccccc3)n12 | n | n | n | n | n | n | x | x
CCOC(=O)c1cc2c(=O)n3ccccc3nc2n(CCOC)c1=NC(=O)C(C)(C)C | n | x | x | n | x | x | x | x
CCC(C)(C)NC(=O)C(OC(=O)c1cc2sccc2n1C)c1ccc(OC)cc1 (stereo not given) | n | n | n | n | n | n | x | x
CCCN(CCO)Cc1cccc(Cl)c1 | n | x | n | n | n | -2.6 | n | n
CCOC(=O)N1CCN(C(=O)c2ccc3c(=O)n4c(nc3c2)CCCCC4)CC1 | n | n | n | n | n | -5.29 | 300 | n
Cc1ccc(-n2ncc3c(NCC4CCCO4)ncnc32)c(C)c1 (stereo not given) | n | x | n | n | n | -3.6 | n | n
Cc1nc(C)c(-c2csc(Nc3cccnc3)n2)s1 | n | n | n | n | n | n | x | x
O=S(=O)(Nc1ccc2c(c1)OCCO2)c1cccc2nsnc12 | n | n | n | n | n | -2.7 | 362 | n
COCCn1c(C)cc(C(=O)CSc2ncn[nH]2)c1C | n | x | n | n | n | n | x | x
O=C1CC(Cc2ccccc2)C(=O)N1CCCn1ccnc1 (stereo not given) | x | x | n | x | x | -2.8 | n | n
N#Cc1nc(-c2cccs2)oc1N1CCN(Cc2ccccc2)CC1 | n | n | n | n | n | n | x | x
CCCCNC(=O)c1ccccc1C(=O)NCCCC | n | x | n | n | n | -3.95 | n | n
Cc1cc(Oc2ccccc2)nc2ccc(O)cc12 | n | n | n | n | n | n | x | x
Cn1c(Cl)cnc1C(O)c1ccccc1 (stereo not given) | n | n | n | n | n | n | x | x
COc1ccc(N2C(=O)CSC23C(=O)N2CCCc4cccc3c42)cc1 (stereo not given) | n | n | n | n | n | -16.9 | 28.3 | n
COCCn1c(SCCN2CCCCC2)nc2ccccc2c1=O | n | n | n | n | n | n | x | x
CCOc1ccc(C(=O)Nc2ccc(N3CCN(C)CC3)cc2)cc1Br | n | n | n | n | n | -3.5 | 361 | n
CN(C)c1ccc(C2C3=C(CCCC3=O)OC3=C2C(=O)CCC3)cc1 | n | n | n | n | n | -10 | 400 | n
Cn1c(=O)oc2cc(S(=O)(=O)NCc3ccco3)ccc21 | n | n | n | n | n | -3.37 | n | n
SMILES | SF1 activator | S1P1 ag pot | M1 ag | RORa activator | S1P3 ag | M1 antag | M1 antag conf | mGluR4 antag
COC(=O)c1ccc(OCCN2C3=NCCN3c3ccccc32)cc1 | n | n | n | n | n | -9 | 440 | n
N#CCCn1c(SCC(=O)N2CCN(S(=O)(=O)c3ccccc3)CC2)nc2ccccc21 | n | n | n | n | n | -10.4 | 199 | n
O=C(c1ccc(CSCc2ccccc2F)o1)N1CCN(c2ccc(N3CCOCC3)nn2)CC1 | n | n | n | n | n | -1.7 | 498 | n
c1ccc2c(c1)nc(CN1CCOCC1)n1c3ccccc3nc21 | n | n | n | n | n | n | x | x
COc1cccc(-n2c(SCC#N)nnc2-c2cnccn2)c1 | n | n | n | n | n | n | x | x
COc1ccccc1CNC(=O)CS(=O)Cc1nc(-c2ccccc2C)oc1C (stereo not given) | n | n | n | n | n | -2.7 | n | n
CCOC(=O)c1ccc(NC(=O)c2cc3ccccc3o2)cc1 | n | n | x | n | n | x | x | x
CCOc1cc(NC(=O)c2ccco2)c(OCC)cc1NC(=O)c1cc(OC)c(OC)c(OC)c1 | n | n | n | n | n | n | x | x
COc1ccc(C(=O)CN2C3=NCCCN3c3ccccc32)cc1OC | n | x | n | n | x | n | x | x
Cn1c(SCCN2CCCCC2)nnc1-c1ccccc1Br | n | n | n | n | n | -2 | 561 | n
CSc1ncc(Cl)c(C(=O)C(C#N)c2nc3c(C)cc(C)cc3c(=O)[nH]2)n1 (stereo not given) | n | n | n | n | n | n | x | x
CCN(CC)S(=O)(=O)c1ccc(-c2nnc(SCc3nnc(-c4ccccc4)o3)o2)cc1 | n | n | n | n | n | n | x | x
CCN1C=C(Cc2cccs2)C2=C(C1)C(c1cccs1)C(C#N)=C(N)O2 (stereo not given) | n | n | n | n | n | -3.84 | n | 170
O=C(Nc1cccc(Cl)c1)NC1CCCCC1 | 58.7 | n | n | 53.5 | n | -2.21 | n | n
c1ccc(-c2cc3c(N4CCOCC4)ncnc3s2)cc1 | n | n | n | n | n | -2.6 | n | n
CCc1ccccc1OCCCCN1CCCC1 | n | x | n | n | n | -4.3 | n | n
Cc1ccccc1OCCCN1CCCC1 | n | n | n | n | n | n | x | x
COc1ccc(CN2CCCCC2c2cccnc2)c(OC)c1C (stereo not given) | n | n | n | n | n | n | x | x
CCOC(=O)CSC1=C(C#N)C(C)C2=C(CCCC2=O)N1 (stereo not given) | n | n | n | n | n | n | x | x
CCOC(=O)Cn1c(=N)n(CCOc2cccc(C)c2)c2ccccc21 | n | n | n | n | n | -0.8 | n | n
CCN1CCN(c2nc3c(c(=O)n(C)c(=O)n3C)n2Cc2cccc3ccccc23)CC1 | n | x | n | n | n | -3.3 | 429 | n
Cc1cc(/C=C(/C#N)c2cccc(F)c2)c(C)n1-c1cccnc1 | n | x | n | n | n | -5.03 | n | n
O=c1cc(CSc2nnnn2-c2ccccc2)nc2nc[nH]n12 | n | x | n | n | n | -2.1 | n | n
N#Cc1c(-n2cccc2/C=N/O)sc2c1CCCC2 | n | n | n | n | n | -7.01 | 248 | n
COc1ccc(Cl)cc1Nc1nc(N2CCCC2)nc(N2CCCC2)n1 | n | n | n | n | n | n | x | x
O=C(CN(C(=O)CCC(=O)Nc1nccs1)c1ccc(F)c(Cl)c1)NCc1ccco1 | n | n | n | n | n | n | x | x
